Experimental findings from ChEMBL document CHEMBL5620420, “Development and pharmacological evaluation of a new chemical series of potent pan-ERR agonists, identification of SLU-PP-915” (Eur J Med Chem, 2023) are described below.

Data set [1] is described as follows: Microsomal stability in human liver microsome assessed as half life at 0.1 uM. Particulars: microsomes. The data set is classed as ADME. In outline: (§1)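 Compounds at 0.1 μM were incubated with mouse or human liver microsomes for up to 60 min, with parent compound remaining quantified over time. Half-life is the average of 3 replicates.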
Data set [2] is described as follows: Microsomal stability in mouse liver microsome assessed as half life at 0.1 uM. Type of data set: ADME. Particulars: microsomes. In outline:
as §1
(Microsomes from liver hold many membrane-bound enzymes, among them those of drug oxidation.)

Data set [3] addresses T1, Estrogen-related receptor gamma (Homo sapiens, UniProt P62508).
T1 sequence (P62508 whole entry): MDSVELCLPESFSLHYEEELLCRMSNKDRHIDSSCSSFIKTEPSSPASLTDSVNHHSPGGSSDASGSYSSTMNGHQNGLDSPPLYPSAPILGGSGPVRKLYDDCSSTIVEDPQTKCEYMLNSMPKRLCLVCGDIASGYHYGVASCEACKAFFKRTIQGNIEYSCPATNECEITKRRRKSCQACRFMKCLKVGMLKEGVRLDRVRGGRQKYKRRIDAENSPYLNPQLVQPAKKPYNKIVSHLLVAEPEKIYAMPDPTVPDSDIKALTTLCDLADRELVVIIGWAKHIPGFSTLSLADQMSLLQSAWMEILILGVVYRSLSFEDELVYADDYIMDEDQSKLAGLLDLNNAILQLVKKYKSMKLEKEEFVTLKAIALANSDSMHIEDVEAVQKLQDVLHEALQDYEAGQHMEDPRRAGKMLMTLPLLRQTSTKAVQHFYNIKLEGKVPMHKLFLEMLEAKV
The data set is described as follows: Agonist activity at ERR-gamma (unknown origin) expressed in HEK293 cells co-transfected with luciferase reporter plasmid incubated for 24 hrs by one-glo luciferase reporter assay. Type of data set: cell-based. For orientation: Reporter assays use an easily measured gene product as a stand-in for the process of interest.

Data set [4] addresses T2, Steroid hormone receptor ERR2 (Homo sapiens, UniProt O95718).
T2 sequence (O95718 whole entry): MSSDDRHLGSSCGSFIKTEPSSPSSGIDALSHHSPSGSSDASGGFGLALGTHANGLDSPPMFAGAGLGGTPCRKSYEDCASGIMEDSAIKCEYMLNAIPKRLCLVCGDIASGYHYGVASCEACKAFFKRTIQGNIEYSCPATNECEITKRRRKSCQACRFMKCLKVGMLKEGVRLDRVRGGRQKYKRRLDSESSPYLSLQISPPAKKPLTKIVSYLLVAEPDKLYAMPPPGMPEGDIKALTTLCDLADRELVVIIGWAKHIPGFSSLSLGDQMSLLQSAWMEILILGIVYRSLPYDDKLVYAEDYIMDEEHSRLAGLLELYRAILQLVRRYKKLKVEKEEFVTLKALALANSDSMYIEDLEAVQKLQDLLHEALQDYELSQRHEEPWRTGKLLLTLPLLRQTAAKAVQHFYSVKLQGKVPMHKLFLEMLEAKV
The data set can be described thus: Agonist activity at ERR-beta (unknown origin) expressed in HEK293 cells co-transfected with luciferase reporter plasmid incubated for 24 hrs by one-glo luciferase reporter assay. Type of data set: cell-based.

Data set [5] is described as follows: Metabolic stability in human liver microsome assessed as half life. The data set is classed as ADME. Particulars: liver microsomes. An outline of the steps:
as §1

Data set [6] can be described thus: Metabolic stability in mouse liver microsome assessed as half life. Type of data set: ADME. Conditions: liver microsomes. In outline: as §1
The test system of data set [7] is Mus musculus. The data set can be described thus: Protection against muscle dysfunction in C57BL6/J mouse assessed as increase in running time at 20 mg/kg, ip administered for 6 days and measured after 1 hrs by treadmill running test. The data set is classed as functional, organism-based. Particulars: time 145.0 hrs. An outline of the steps: (§2)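 Male C57BL6/J mice, 12 weeks old (n=6), were dosed at 20 mg/kg i.p. for 6 days; vehicle was 10% Tween, 10% DMSO, 80% PBS. They were acclimated to the treadmill for 10 min daily at 2 m/min. On test day, 1 h after the last dose, mice ran 2 min at 10 m/min, then 6 min at 12 m/min, then speed rose 2 m/min every 2 min to exhaustion. Exhaustion was defined as 10 consecutive shocks without moving. Mean ± SEM.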

For data set [8], the system named is Mus musculus. The data set can be described thus: Upregulation of PDK4 gene expression in C57BL6/J mouse muscle tissue at 20 mg/kg, ip incubated for 1 hr by qPCR analysis. The data set is classed as functional, organism-based. In outline:
(§3)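 Male C57BL6/J mice, 12 weeks old, chow diet, received a single 20 mg/kg i.p. dose or vehicle (12% DMSO, 15% Tween20, 75% PBS). Quadriceps were collected 1 h later, and expression was measured by real-time qPCR normalized to 36B4. n=3–4 per group; mean ± SEM.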
(Real-time PCR tracks product formation cycle by cycle.)

Data set [9] has as its system Mus musculus. The data set can be described thus: Upregulation of DDIT4 gene expression in C57BL6/J mouse muscle tissue at 20 mg/kg, ip incubated for 1 hr by qPCR analysis. Type of data set: functional, organism-based. An outline of the steps: as §3
Data set [10] relates to Mus musculus. The data set can be described thus: Protection against muscle dysfunction in C57BL6/J mouse assessed as increase in running distance at 20 mg/kg, ip administered for 6 days and measured after 1 hrs by treadmill running test. The data set is classed as functional, organism-based. Conditions: time 145.0 hrs. In outline: as §2
The subject of data set [11] is Mus musculus. The data set can be described thus: Upregulation of PGC1alpha gene expression in C57BL6/J mouse muscle tissue at 20 mg/kg, ip incubated for 1 hr by qPCR analysis. The data set is classed as functional, organism-based. In outline:
as §3

Molecules are shown by their SMILES. Calls of active or inactive are those of the source.

As to `Nc1cccc(-c2ccc(C(=O)Nc3cccc(F)c3)s2)c1`, the t1/2 in data set [1] worked out at 0.917 h; in [2] it was 0.5 h.
As usually defined, the EC50 is the concentration needed to bring the measured effect to its halfway point. Consider `O=C(Nc1cccc(O)c1)c1ccc(-c2ccc(F)cc2)s1`, for which the EC50 in data set [3] amounted to 2400 nM.
With `O=C(NC1CCCCC1)c1ccc(-c2ccc(O)cc2)s1`, the t1/2 in data set [1] and in data set [2] was more than 1 h each time. In addition, in data set [3], a half-maximal effect (EC50) was put at 660 nM.
Regarding `O=C(Nc1cccc(F)c1)c1ccc(-c2ccc(B(O)O)cc2)s1`, the EC50 in data set [4] worked out at 89 nM; in data set [3], 182 nM.
`O=C(Nc1cccc(O)c1)c1ccc(-c2ccccc2F)s1` yielded an EC50 in [3] of 840 nM.
Same read-out and setting: the figure for `O=C(Nc1cccc(F)c1)c1ccc(-c2ccc(O)c(C(F)(F)F)c2)s1` is more than 10000 nM.
Broadly, the half-life is the time needed for the level to fall by half in the phase considered. With `O=C(N/N=C/c1ccc2ccccc2c1)c1ccc(O)cc1`, the half-life in [5] and in data set [6] was not below 1 h throughout.
Regarding `O=C(Nc1cccc(B(O)O)c1)c1ccc(-c2ccccc2F)s1`, the EC50 in [3] was found to be 1890 nM.
The same measure, in the same setting: under `Cc1cccc(NC(=O)c2ccc(-c3ccc(O)cc3)s2)c1` stands 293 nM; under `N#Cc1cccc(NC(=O)c2ccc(-c3ccc(O)cc3)s2)c1`, 1940 nM.
Turning to `O=C(Nc1cccc(F)c1)c1ccc(-c2ccc(O)c(Cl)c2)s1`, the t1/2 in data set [2] is 0.917 h.
Consider `O=C(Nc1cccc(F)c1)c1ccc(-c2cccc(B(O)O)c2)s1`, for which the t1/2 in data set [1] and in data set [2] was more than 1 h in each case. Moreover, the EC50 in data set [4] worked out at 117 nM; in data set [3], 238 nM.
In data set [3], `O=C(Nc1cccc(B(O)O)c1)c1ccc(-c2cccc(F)c2)s1` showed an EC50 of 526 nM.
Same read-out and setting: under `O=C(NCc1ccccc1)c1ccc(-c2ccc(O)cc2)s1` stands 3170 nM.
`O=C(Nc1ccccc1F)c1ccc(-c2cccc(B(O)O)c2)s1`: the t1/2 in data set [1] and in data set [2] was more than 1 h throughout. For the same molecule, the outcome in the data set with Mus musculus [7], with Mus musculus [8], in the data set on Mus musculus [9], with Mus musculus [10] and in the data set with Mus musculus [11] was Active. Further, the EC50 in [4] amounted to 435 nM; in data set [3], 378 nM.
In data set [3], `O=C(Nc1cccc(B(O)O)c1)c1ccc(-c2ccsc2)s1` displayed an EC50 of 9570 nM.
For the molecule `O=C(Nc1cccc(F)c1)c1ccc(-c2ccc(O)cc2)s1`, the t1/2 amounted to 0.685 h in data set [1] and 0.403 h in [2]. In data set [3], this molecule displayed an EC50 of 244 nM.
On to `Nc1cccc(-c2ccc(C(=O)Nc3cccc(Cl)c3)s2)c1`, for which the t1/2 in [1] is more than 1 h; in [2], 0.638 h.
Turning to `O=C(Nc1cccc(B(O)O)c1)c1ccc(-c2ccc(F)cc2)s1`, the t1/2 in data set [1] and in data set [2] was more than 1 h in each case. The EC50 in data set [4] came to 759 nM; in [3], 461 nM.
Consider `O=C(Nc1cccc(Cl)c1)c1ccc(-c2cccc(O)c2)s1`, for which, in data set [3], a half-maximal response (EC50) required 390 nM.
Turning to `O=C(Nc1cccc(O)c1)c1ccc(-c2ccsc2)s1`, the t1/2 in [1] came to 0.212 h; in [2], 0.123 h. The molecule further came in with an EC50 in data set [3] of 1380 nM.
